Results taken from ChEMBL document CHEMBL3271978, “Synthesis and some pharmacological properties of [4-homoserine]oxytocin” (J Med Chem, 1977).
Positions of bridges follow the written chain, without caps; N, C: chain ends. Non-standard residues stand in square brackets, D forms with d. Residues, ends and D or L forms follow the SMILES beside them. hSer = N[C@@H](CCO)C(=O)O

Assays:
[1] = Ratio of oxytocic potency in rat uterus to antidiuretic activity in iv dosed hydrated rat anesthetized with ethanol
[2] = Oxytocic potency in rat uterus in presence of 0.5 mM Mg2+; type: functional
Method in brief: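 Isolated rat uterus suspended in solution containing 0.5 mM Mg2+; oxytocic activity assayed against USP posterior pituitary reference standard.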

[3] = tested on: Rattus norvegicus; test: Oxytocic activity in iv dosed lactating rat anesthetized with pentobarbital assessed as milk ejection; type: functional
Method in brief: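 Lactating rats anesthetized with pentobarbital received peptide by intravenous injection; milk-ejection response measured relative to USP posterior pituitary reference standard.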

[4] = species: Rattus norvegicus; test: Vasopressor activity in phenoxybenzamine-treated rat under urethane anesthesia; type: ADME, organism-based; conditions: in vivo
Method in brief: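 Rats pretreated with phenoxybenzamine, under urethane anesthesia; pressor response assayed against USP posterior pituitary reference standard.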

[5] = Oxytocic potency in rat uterus; type: functional
Method in brief: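 Isolated rat uterus suspended in bath solution without Mg2+; oxytocic activity assayed against USP posterior pituitary reference standard.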

[6] = tested on: Rattus norvegicus; test: Antidiuretic activity in iv dosed hydrated rat anesthetized with ethanol; type: ADME, organism-based, Urine; conditions: in vivo
[7] = Ratio of oxytocic potency in rat uterus to vasopressor activity in phenoxybenzamine-treated rat under urethane anesthesia

| SMILES | Ratio [1] | Activity [2] | Activity [3] | Activity [4] | Activity [5] | Activity [6] | Ratio [7] |
| --- | --- | --- | --- | --- | --- | --- | --- |
| CC[C@H](C)[C@@H]1NC(=O)[C@H](Cc2ccc(O)cc2)NC(=O)[C@@H](N)CSSC[C@@H](C(=O)N2CCC[C@H]2C(=O)N[C@@H](CC(C)C)C(=O)NCC(N)=O)NC(=O)[C@H](CC(N)=O)NC(=O)[C@H](CO)NC1=O (H-CYISNCPLG-NH2; disulfide 1-6) | 80 | 331 U/mg | 255 U/mg | 0.028 U/mg | 148 U/mg | 0.06 U/mg | >1950 |
| CC[C@H](C)[C@@H]1NC(=O)[C@H](Cc2ccc(O)cc2)NC(=O)[C@@H](N)CSSC[C@@H](C(=O)N2CCC[C@H]2C(=O)N[C@@H](CC(C)C)C(=O)NCC(N)=O)NC(=O)[C@H](CC(N)=O)NC(=O)[C@H](CCC(N)=O)NC1=O [OXYTOCIN] | – | 486 U/mg | 474 U/mg | – | 520 U/mg | 4 U/mg | – |
| CC[C@H](C)[C@@H]1NC(=O)[C@H](Cc2ccc(O)cc2)NC(=O)[C@@H](N)CSSC[C@@H](C(=O)N2CCC[C@H]2C(=O)N[C@@H](CC(C)C)C(=O)NCC(N)=O)NC(=O)[C@H](CC(N)=O)NC(=O)[C@H](CCO)NC1=O (H-CYI[hSer]NCPLG-NH2; disulfide 1-6) | 520 | 380 U/mg | 357 U/mg | 0.021 U/mg | 125 U/mg | 0.24 U/mg | 5950 |
| CC[C@H](C)[C@@H]1NC(=O)[C@H](Cc2ccc(O)cc2)NC(=O)[C@@H](N)CSSC[C@@H](C(=O)N2CCC[C@H]2C(=O)N[C@@H](CC(C)C)C(=O)NCC(N)=O)NC(=O)[C@H](CC(N)=O)NC(=O)[C@H](CC(N)=O)NC1=O (H-CYINNCPLG-NH2; disulfide 1-6) | 929 | 490 U/mg | 300 U/mg | 0.12 U/mg | 108 U/mg | 0.044 U/mg | 823 |
| CC[C@H](C)[C@@H]1NC(=O)[C@H](Cc2ccc(O)cc2)NC(=O)[C@@H](N)CSSC[C@@H](C(=O)N2CCC[C@H]2C(=O)N[C@@H](CC(C)C)C(=O)NCC(N)=O)NC(=O)[C@H](CC(N)=O)NC(=O)[C@H]([C@@H](C)O)NC1=O (H-CYITNCPLG-NH2; disulfide 1-6) | 510 | 719 U/mg | 543 U/mg | 0.43 U/mg | 923 U/mg | 1.8 U/mg | 2150 |
